167 variants from the RNAGym collection of RNA variant scans (doi:10.1126/science.aae0568) can be followed below.

Fewer inactive variants are shown than the library holds.

Sequences and labels used below:
B1: tRNA (parent)
chain: GUUCCGUUGGCGUAAUGGUAACGCGUCUCCCUCCUAAGGAGAAGACUGCGGGUUCGAGUCCCGUACGGAACG

Variants of B1 are the subject of the data set. The data set can be described thus: yeast fitness relative to wild type (ratio to wild type); higher = fitter; tRNA-Arg(CCU), competitive growth, 37 C, YPD. Put shortly: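 Gene amplicons from the start population and from each of six end populations were read by 100-nucleotide paired-end sequencing. Those end populations came from pooled Saccharomyces cerevisiae strains carrying tRNA-Arg(CCU) gene variants at the native locus, competed in YPD at 37°C for 24 hours. Fitness relative to wild type was worked out from changes in genotype frequencies. Genotypes needed ≥ 100 starting reads, and estimates < 0.5 were set to 0.5.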
For the variant A20U G41C, the yeast fitness stood at 0.753.

For U19C A37G C49U A69C, the yeast fitness stood at 0.51.

On to U3C U53A, for which the yeast fitness came to 0.664.

Turning to C4U G9A C34U A36G C55G A57U G67A, the yeast fitness is at most 0.5.

Consider A15C U35G, for which the yeast fitness was found to be 0.621.

As to A14C A37G A57G, the yeast fitness was found to be 0.625.

With G12A U19A C31G C34U A57G, the yeast fitness is at most 0.5.

A15G U16A A45U: the yeast fitness worked out at 0.642.

Take G48C U59G: the yeast fitness is 0.722.

Regarding C4U C27U U35C C61G, the yeast fitness is at most 0.5.

Take C31G A45U U47A: the yeast fitness is 0.521.

For the variant U8A U28A C31G C60A, the yeast fitness was at most 0.5.

As to G10C C22U C61U, the yeast fitness is 0.518.

With U2C G18A G25A, the yeast fitness was 0.599.

Consider G9A C30G C31G U32A C66U, for which the yeast fitness was at most 0.5.

In the case of U13A C49U A65C, the yeast fitness was determined as 0.624.

For the variant C22A C49A C61U, the yeast fitness was at most 0.5.

C5G A43C G52C: the yeast fitness was at most 0.5.

For the variant G25C C31G, the yeast fitness came out at 0.704.

Turning to A15G A37G, the yeast fitness amounted to 0.795.

As to U19A C24U A69U, the yeast fitness is 0.746.

With G48C C55A C61U, the yeast fitness was at most 0.5.

C4G U32A C34G G41C G68A: the yeast fitness was at most 0.5.

With A42G A57U, the yeast fitness stood at 0.714.

For G9A A14G G23A G41C G51C, the yeast fitness was at most 0.5.

As for U2G G12C, the yeast fitness is 0.757.

In the case of U7G G23C U54A A57C A70U, the yeast fitness is at most 0.5.

As for C11U A15G C27G A45U, the yeast fitness is at most 0.5.

For G17A C22U U28C A65U, the yeast fitness was at most 0.5.

As for G6C G38C C60A, the yeast fitness was at most 0.5.

As for G6A A20C A40C A42U G56A C66G, the yeast fitness is at most 0.5.

Take U35G A37G C49U: the yeast fitness is at most 0.5.

Take G6A G10C A20G C22U G38C C61G: the yeast fitness is at most 0.5.

Consider U59G A65G, for which the yeast fitness is 0.965.

On to A20C G25C C33U C60A C66G, for which the yeast fitness is at most 0.5.

For the variant U16A U54A, the yeast fitness is 0.573.

Consider G23A C29G U32C A45U C60G C61U A69G, for which the yeast fitness is at most 0.5.

With A14U C24U U64C, the yeast fitness is at most 0.5.

Take G12C A14G G25A G41C U54G A65G G68U A70C: the yeast fitness was found to be 0.545.

C11U C66G: the yeast fitness was 0.745.

For G44C G56A A57G, the yeast fitness came out at 0.543.

With C55A C66G, the yeast fitness is at most 0.5.

For C30G G68A, the yeast fitness was determined as 0.698.

For the variant C24G A37U C55U G67C, the yeast fitness was at most 0.5.

Take G6A C11A A37G G68C: the yeast fitness was found to be 0.562.

Turning to U7G A15C C24U A43G G51A U54C, the yeast fitness was 0.634.

On to U19G C49U, for which the yeast fitness worked out at 0.859.

As for C5U G41A C55G C66U, the yeast fitness is at most 0.5.

With G9A C34U C61G, the yeast fitness is 0.521.

For A14C C31U A36U C55G, the yeast fitness was at most 0.5.

Regarding C4A G12C U19C C24G A43U G67A, the yeast fitness is at most 0.5.

With U7G A57U, the yeast fitness is 0.599.

Regarding C27U A37U U47G, the yeast fitness was determined as 0.531.

Take C11G U16A G23C C30U C34U A69U: the yeast fitness amounted to 0.844.

Take C24U A37G A45U A69C: the yeast fitness is at most 0.5.

Regarding A65C A69C A70G, the yeast fitness is 0.554.

Take A20G G39C A45C C49G: the yeast fitness was at most 0.5.

With C5U A43U C49U, the yeast fitness came out at 0.555.

For the variant A40C G48A C60G, the yeast fitness amounted to 0.683.

As to C5A C33A G38A A45C G52A U54G G67A, the yeast fitness is at most 0.5.

C5A U7A G39A C60U C62A: the yeast fitness is at most 0.5.

Regarding A15G G25A U32G A40G C60G, the yeast fitness came to 0.501.

Consider G25A A43C C60A, for which the yeast fitness was found to be 0.544.

On to U8C C30G C46A U47G C49A G52A G58C U64G A65G, for which the yeast fitness was at most 0.5.

Regarding C11U U64G, the yeast fitness is 0.739.

G25A U47G C49A: the yeast fitness was found to be 0.548.

In the case of C29U A65U, the yeast fitness was found to be 0.754.

For G9C U16G C29A, the yeast fitness was at most 0.5.

On to C22U G50U G63A, for which the yeast fitness is at most 0.5.

Take G9A U47G: the yeast fitness was found to be 0.626.

With C5G C27U, the yeast fitness worked out at 0.651.

With G12A G17C G58A A70G, the yeast fitness is at most 0.5.

On to C34U G67A, for which the yeast fitness amounted to 0.744.

Turning to A42C C55G A57C C62U, the yeast fitness was at most 0.5.

Regarding C60G A69U, the yeast fitness was 0.655.

Regarding A15G C24G U26A G52A G67A G68C, the yeast fitness was 0.561.

Take A20C G56U: the yeast fitness came to 0.765.

With C27U A37G A70C, the yeast fitness is 0.562.

As for U3C A15C A20G, the yeast fitness was at most 0.5.

As to U16C A20C A36U C61U, the yeast fitness is at most 0.5.

Take G10C A21C C30G U32C C60U G67C: the yeast fitness turned out to be 0.54.

As for C27G U54C C62U, the yeast fitness is 0.552.

Regarding C49G G68C A70C, the yeast fitness is 0.623.

On to C30G A43C C60G C66U, for which the yeast fitness was at most 0.5.

On to A15C U19A, for which the yeast fitness was 0.817.

Turning to A36G A42U U53C G58C, the yeast fitness was 0.569.

Consider G17A A20G C27G A36C U47A G68A, for which the yeast fitness was at most 0.5.

As for A20G C66A, the yeast fitness stood at 0.635.

With U28A C33G A43C A57C G67A A69U, the yeast fitness was at most 0.5.

Regarding G44C C66U, the yeast fitness was found to be 0.692.

For C46G G51C, the yeast fitness worked out at 0.591.

With G23A A43C G44A A65G, the yeast fitness turned out to be 0.637.

Consider G12C C24G G51C C62A U64G, for which the yeast fitness was 0.59.

Take C4U A14G A20C C34U C55U: the yeast fitness was at most 0.5.

As to G18C U59A, the yeast fitness came out at 0.631.

C29G C46U A57G C61U: the yeast fitness was at most 0.5.

Take U59C A70U: the yeast fitness came to 1.01.

Consider C11G G25A A36U, for which the yeast fitness amounted to 0.615.

With G10A C33U G44C A45G, the yeast fitness is at most 0.5.

With U13G G38A, the yeast fitness came out at 0.781.

With U7C U32C A45U G67A, the yeast fitness is at most 0.5.

For C4G C11A C30G G67A, the yeast fitness is at most 0.5.

As to A14G A43C, the yeast fitness worked out at 0.823.

With G25C C49G, the yeast fitness was 0.781.

Turning to C4G U32G C33U A37U A65G, the yeast fitness is at most 0.5.

Take G18A C30A U32A U35G: the yeast fitness is at most 0.5.

On to G25A G38C A42C, for which the yeast fitness was at most 0.5.

With C4G G25C A45C C46A, the yeast fitness came to 0.619.

Take G52C C66A: the yeast fitness amounted to 0.538.

As for G17C G63C C66U, the yeast fitness is at most 0.5.

Regarding A40C A42U U53C C61G, the yeast fitness was at most 0.5.

For the variant U13A C27U A69U, the yeast fitness came out at 0.864.

Turning to U32G A57U, the yeast fitness amounted to 0.527.

As to C4G U59G, the yeast fitness was 0.653.

With C31G A43U C46G C62U, the yeast fitness is at most 0.5.

As to U13C A21G C31G U47C, the yeast fitness came out at 0.555.

Take U2C A14C U35C: the yeast fitness was at most 0.5.

Consider C5A C60G C66G A69G, for which the yeast fitness is at most 0.5.

In the case of U7C C55G, the yeast fitness was found to be 0.628.

Take A43U A45G C55G: the yeast fitness is at most 0.5.

Consider U3G C5G G10A C30A C31G C49A C60U G67A, for which the yeast fitness was determined as 0.572.

In the case of U7A A21G C30G A36G C46G U54C A57U, the yeast fitness is at most 0.5.

In the case of A14G U16A C33A C49U C55U, the yeast fitness was at most 0.5.

G25C G39A G58C: the yeast fitness is 0.663.

Consider C27A U35C A37U C49U C55U C60G A65C, for which the yeast fitness is at most 0.5.

As for U16C C22G U64C, the yeast fitness was 0.625.

Consider A15C G63A, for which the yeast fitness worked out at 0.61.

For the variant A15C C49G C55G, the yeast fitness came out at 0.668.

Consider G39C A43G G48C G50A, for which the yeast fitness is at most 0.5.

In the case of C29U A43U A69C, the yeast fitness is 0.735.

For the variant A20U C31U A57U, the yeast fitness stood at 0.567.

As for A15U U32A C33G U53A, the yeast fitness was at most 0.5.

As for A36C A37C U53G C66U A70C, the yeast fitness amounted to 0.531.

Turning to C22G C27G C31G C60U, the yeast fitness is at most 0.5.

As for G9A A43G U59A A69G, the yeast fitness was at most 0.5.

For G9C A15C G52C, the yeast fitness was at most 0.5.

As to C30G A57G, the yeast fitness is 0.616.

Turning to U8A C11U A20C A70U, the yeast fitness is at most 0.5.

C22U A37C G41C: the yeast fitness is at most 0.5.

Take G23C G56A: the yeast fitness turned out to be 0.566.

G18A U19A C61U: the yeast fitness came to 0.61.

With C27A C60U A69G, the yeast fitness is at most 0.5.

Turning to U53C A70U, the yeast fitness worked out at 0.848.

As to A15C C49A G67C, the yeast fitness is at most 0.5.

For G12A G41A C60G A65G, the yeast fitness came out at 0.559.

Consider G18C G23A C24U C61U, for which the yeast fitness was at most 0.5.

As for C22U C49U U64A, the yeast fitness stood at 0.53.

In the case of C24A A65G, the yeast fitness amounted to 0.654.

For the variant U28A U32C C49G G52A, the yeast fitness is at most 0.5.

Take C11U A20G C22A G23C U28G A43G A57G: the yeast fitness is at most 0.5.

Regarding A15C C55G, the yeast fitness came to 0.593.

With U2G U7G U26A C49U A65U, the yeast fitness was at most 0.5.

In the case of G9C A15G, the yeast fitness was 0.633.

As to U19C C34A, the yeast fitness came to 0.76.

Regarding C5G G9C A20U A21G C24G C27G G68A, the yeast fitness was at most 0.5.

C5G A45C C60U A69U: the yeast fitness was determined as 0.52.

For the variant C33U G68C, the yeast fitness turned out to be 0.686.

Turning to C5G U59G C66U, the yeast fitness was at most 0.5.

Regarding U2C C27U, the yeast fitness stood at 0.881.

In the case of G39C C55G U59A G63A, the yeast fitness is at most 0.5.

In the case of C24U C46A A65G, the yeast fitness was determined as 0.7.

As for A20G C22G C27G C30U C31G G51C C61G, the yeast fitness was at most 0.5.

As to U7C C34U C55A A65G, the yeast fitness was at most 0.5.

On to C31U C46A G58C A69U, for which the yeast fitness was 0.543.

In the case of A15C G17C C31A G44C, the yeast fitness is at most 0.5.

As for U3A A36G A42C, the yeast fitness came to 0.647.

Take A40G G56A: the yeast fitness turned out to be 0.998.
